Measured values: ChEMBL document CHEMBL3098117, “Identification and optimization of an aminoalcohol-carbazole series with antimalarial properties” (ACS Med Chem Lett, 2013)
One block for each molecule: values may come before it. Active and inactive are the calls of the source. The calls are words filed in the database; no cut-off is given here.

Legend:
Plasmodium falciparum [1] = assay: Antimalarial activity against Plasmodium falciparum K1 infected in human RBC after 72 hrs by hypoxanthine incorporation assay in presence of serum albumin; assay type: functional, organism-based; conditions: for IC50: K1, 72 h
In short: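 Mixture of drug, human red blood cells and P. falciparum incubated 3 days (72 h) with serum albumin present; growth read as hypoxanthine incorporation.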

Plasmodium falciparum [2] = assay: Antimalarial activity against chloroquine-resistant Plasmodium falciparum K1 infected in human RBC; assay type: functional, organism-based
In short: (§1)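 P. falciparum cultured with test drug in human red blood cells for 3 days. Growth read out as hypoxanthine incorporation.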

[3] = target: Voltage-gated inwardly rectifying potassium channel KCNH2 (Homo sapiens, UniProt Q12809); assay: Inhibition of human ERG expressed in CHO cells; assay type: cell-based
Cytochrome P450 3A4 = Cytochrome P450 3A4 (Homo sapiens, UniProt P08684); assay: Inhibition of human recombinant CYP3A4 expressed in baculovirus-infected insect cells preincubated for 15 mins followed by substrate addition measured after 30 mins by luminescence assay; assay type: ADME; conditions: recombinant enzyme, 0.5 h
Cytochrome P450 2D6 = Cytochrome P450 2D6 (Homo sapiens, UniProt P10635); assay: Inhibition of human recombinant CYP2D6 expressed in baculovirus-infected insect cells preincubated for 15 mins followed by substrate addition measured after 30 mins by luminescence assay; assay type: ADME; conditions: recombinant enzyme, 0.5 h
Cytochrome P450 2C19 = Cytochrome P450 2C19 (Homo sapiens, UniProt P33261); assay: Inhibition of human recombinant CYP2C19 expressed in baculovirus-infected insect cells preincubated for 15 mins followed by substrate addition measured after 30 mins by luminescence assay; assay type: ADME; conditions: recombinant enzyme, 0.5 h
Cytochrome P450 2C9 = Cytochrome P450 2C9 (Homo sapiens, UniProt P11712); assay: Inhibition of human recombinant CYP2C9 expressed in baculovirus-infected insect cells preincubated for 15 mins followed by substrate addition measured after 30 mins by luminescence assay; assay type: ADME; conditions: recombinant enzyme, 0.5 h
Cytochrome P450 2C8 = target: T1, Cytochrome P450 2C8 (Homo sapiens, UniProt P10632); assay: Inhibition of human recombinant CYP2C8 expressed in baculovirus-infected insect cells preincubated for 15 mins followed by substrate addition measured after 30 mins by luminescence assay; assay type: ADME; conditions: recombinant enzyme, 0.5 h
T1 sequence (P10632 whole entry): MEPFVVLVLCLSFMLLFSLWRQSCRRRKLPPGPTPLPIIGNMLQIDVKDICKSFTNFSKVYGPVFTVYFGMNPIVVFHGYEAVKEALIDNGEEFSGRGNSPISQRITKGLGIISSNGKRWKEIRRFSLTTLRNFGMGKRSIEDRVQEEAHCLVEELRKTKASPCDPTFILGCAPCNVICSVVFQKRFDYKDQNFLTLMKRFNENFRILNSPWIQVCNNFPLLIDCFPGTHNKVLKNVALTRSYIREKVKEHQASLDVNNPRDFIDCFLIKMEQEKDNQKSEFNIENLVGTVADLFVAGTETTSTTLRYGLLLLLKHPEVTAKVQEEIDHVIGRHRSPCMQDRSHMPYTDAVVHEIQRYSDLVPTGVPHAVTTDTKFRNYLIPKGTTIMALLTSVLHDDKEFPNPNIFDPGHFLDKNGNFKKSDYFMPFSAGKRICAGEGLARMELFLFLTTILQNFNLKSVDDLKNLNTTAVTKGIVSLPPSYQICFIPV

Cytochrome P450 2B6 = target: T2, Cytochrome P450 2B6 (Homo sapiens, UniProt P20813); assay: Inhibition of human recombinant CYP2B6 expressed in baculovirus-infected insect cells preincubated for 15 mins followed by substrate addition measured after 30 mins by luminescence assay; assay type: ADME; conditions: recombinant enzyme, 0.5 h
T2 sequence (P20813 whole entry): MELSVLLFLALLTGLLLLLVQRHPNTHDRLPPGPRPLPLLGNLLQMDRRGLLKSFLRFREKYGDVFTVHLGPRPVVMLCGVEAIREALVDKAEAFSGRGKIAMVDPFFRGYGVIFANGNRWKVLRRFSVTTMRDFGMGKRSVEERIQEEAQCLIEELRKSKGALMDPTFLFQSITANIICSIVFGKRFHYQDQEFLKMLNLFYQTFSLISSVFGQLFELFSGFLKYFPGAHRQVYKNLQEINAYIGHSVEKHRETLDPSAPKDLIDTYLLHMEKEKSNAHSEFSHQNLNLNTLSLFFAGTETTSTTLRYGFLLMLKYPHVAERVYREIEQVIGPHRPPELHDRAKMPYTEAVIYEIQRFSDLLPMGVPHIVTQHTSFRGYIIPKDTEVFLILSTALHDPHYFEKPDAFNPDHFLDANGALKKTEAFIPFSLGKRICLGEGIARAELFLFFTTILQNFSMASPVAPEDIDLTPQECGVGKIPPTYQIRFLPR

Cytochrome P450 1A2 = target: T3, Cytochrome P450 1A2 (Homo sapiens, UniProt P05177); assay: Inhibition of human recombinant CYP1A2 expressed in baculovirus-infected insect cells preincubated for 15 mins followed by substrate addition measured after 30 mins by luminescence assay; assay type: ADME; conditions: recombinant enzyme, 0.5 h
T3 sequence (P05177 whole entry): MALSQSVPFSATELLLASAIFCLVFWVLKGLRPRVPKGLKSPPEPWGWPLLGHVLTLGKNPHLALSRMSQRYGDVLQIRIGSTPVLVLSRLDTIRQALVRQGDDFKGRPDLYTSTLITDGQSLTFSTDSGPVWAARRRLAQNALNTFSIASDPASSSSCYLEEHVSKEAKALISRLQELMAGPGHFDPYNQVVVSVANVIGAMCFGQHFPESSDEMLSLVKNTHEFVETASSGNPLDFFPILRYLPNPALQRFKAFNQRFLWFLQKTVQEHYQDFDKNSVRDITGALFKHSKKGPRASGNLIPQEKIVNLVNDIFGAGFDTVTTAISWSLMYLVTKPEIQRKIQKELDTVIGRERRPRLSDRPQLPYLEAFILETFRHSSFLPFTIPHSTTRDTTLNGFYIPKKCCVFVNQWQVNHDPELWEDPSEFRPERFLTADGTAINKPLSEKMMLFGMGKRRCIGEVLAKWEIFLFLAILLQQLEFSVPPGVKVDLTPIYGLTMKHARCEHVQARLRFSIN

Plasmodium berghei [4] = assay: Antimalarial activity against Plasmodium berghei ANKA expressing GFP infected in NMRI mouse assessed as mean survival days at 100 mg/kg/day, po qd for 4 days measured at 24 hrs after last dose; assay type: functional
In short: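 P. berghei-infected mice dosed orally once daily on days 0–3, starting 4 h postinfection, in groups of 3, 10, 30 and 100 mg/kg/day. Red blood cell parasitemia and plasma exposure measured on day 4, 24 h after the last dose. Mean survival days then monitored over 26 further days.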

Plasmodium berghei [5] = assay: Antimalarial activity against Plasmodium berghei ANKA expressing GFP infected in NMRI mouse assessed as reduction in parasitemia at 100 mg/kg/day, po qd for 4 days measured at 24 hrs after last dose relative to control; assay type: functional; design: scale not given: the % may be the effect or the level left
In short: (§2)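 P. berghei-infected mice dosed orally once daily on days 0–3, first dose 4 h postinfection, at 3, 10, 30 and 100 mg/kg/day. Red blood cell parasitemia and plasma exposure measured on day 4, 24 h after last dose; ED50 derived from dose-response; survival then monitored for 26 further days as mean survival days.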

Plasmodium berghei [6] = assay: Antimalarial activity against Plasmodium berghei ANKA expressing GFP infected in po dosed NMRI mouse assessed as reduction in parasitemia administered qd for 4 days measured at 24 hrs after last dose; assay type: functional; in short: as §2
[7] = AUC in NMRI mouse at 1 mg/kg, iv and 5 mg/kg, po by LC-MS/MS analysis; assay type: ADME, organism-based; conditions: plasma
[8] = Cmax in NMRI mouse at 1 mg/kg, iv and 5 mg/kg, po by LC-MS/MS analysis; assay type: ADME, organism-based; conditions: in vivo
[9] = Terminal half life in NMRI mouse at 5 mg/kg, po by LC-MS/MS analysis; assay type: ADME, organism-based; design: dose 5 mg/kg, route oral; conditions: in vivo, read-out: beta t1/2 (converted)
[10] = Volume of distribution at steady state in NMRI mouse at 1 mg/kg, iv by LC-MS/MS analysis; assay type: ADME, organism-based; design: dose 1 mg/kg, route intravenous; conditions: in vivo, read-out: Vdss
[11] = Oral bioavailability in NMRI mouse at 5 mg/kg by LC-MS/MS analysis; assay type: ADME, organism-based; conditions: in vivo
Plasmodium falciparum [12] = assay: Antimalarial activity against chloroquine, pyrimethamine, quinine-resistant Plasmodium falciparum V1S; assay type: functional; conditions: VS/1
Plasmodium falciparum [13] = assay: Antimalarial activity against chloroquine, pyrimethamine, cycloguanil-resistant Plasmodium falciparum 7G8; assay type: functional, organism-based
Plasmodium falciparum [14] = assay: Antimalarial activity against mefloquine-resistant Plasmodium falciparum TM91C235; assay type: functional, organism-based
Plasmodium falciparum [15] = assay: Antimalarial activity against chloroquine, pyrimethamine, sulfadoxine and quinine-resistant Plasmodium falciparum W2; assay type: functional, organism-based
Plasmodium falciparum [16] = assay: Antimalarial activity against chloroquine, pyrimethamine, sulfadoxine, quinine and mefloquine-sensitive Plasmodium falciparum D6; assay type: functional, organism-based
Plasmodium falciparum [17] = assay: Antimalarial activity against drug-sensitive Plasmodium falciparum NF54; assay type: functional, organism-based
Plasmodium falciparum [18] = assay: Antimalarial activity against chloroquine and pyrimethamine-resistant Plasmodium falciparum K1; assay type: functional, organism-based; in short: as §1

Cytochrome P450 3A4, sequence (P08684 whole entry): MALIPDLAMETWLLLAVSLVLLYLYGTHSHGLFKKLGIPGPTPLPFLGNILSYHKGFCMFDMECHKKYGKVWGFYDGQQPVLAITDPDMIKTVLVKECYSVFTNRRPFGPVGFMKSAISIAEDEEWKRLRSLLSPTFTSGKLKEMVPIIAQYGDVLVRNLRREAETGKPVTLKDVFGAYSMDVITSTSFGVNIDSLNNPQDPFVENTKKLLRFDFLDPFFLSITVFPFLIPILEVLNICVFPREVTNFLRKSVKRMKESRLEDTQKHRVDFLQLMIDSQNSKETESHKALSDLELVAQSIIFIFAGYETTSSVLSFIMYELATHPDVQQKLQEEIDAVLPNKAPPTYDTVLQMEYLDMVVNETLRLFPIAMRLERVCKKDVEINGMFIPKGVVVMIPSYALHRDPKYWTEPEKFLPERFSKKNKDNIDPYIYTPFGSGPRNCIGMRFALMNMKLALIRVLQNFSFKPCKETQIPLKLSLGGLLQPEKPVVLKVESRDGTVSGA
Cytochrome P450 2C9, sequence (P11712 whole entry): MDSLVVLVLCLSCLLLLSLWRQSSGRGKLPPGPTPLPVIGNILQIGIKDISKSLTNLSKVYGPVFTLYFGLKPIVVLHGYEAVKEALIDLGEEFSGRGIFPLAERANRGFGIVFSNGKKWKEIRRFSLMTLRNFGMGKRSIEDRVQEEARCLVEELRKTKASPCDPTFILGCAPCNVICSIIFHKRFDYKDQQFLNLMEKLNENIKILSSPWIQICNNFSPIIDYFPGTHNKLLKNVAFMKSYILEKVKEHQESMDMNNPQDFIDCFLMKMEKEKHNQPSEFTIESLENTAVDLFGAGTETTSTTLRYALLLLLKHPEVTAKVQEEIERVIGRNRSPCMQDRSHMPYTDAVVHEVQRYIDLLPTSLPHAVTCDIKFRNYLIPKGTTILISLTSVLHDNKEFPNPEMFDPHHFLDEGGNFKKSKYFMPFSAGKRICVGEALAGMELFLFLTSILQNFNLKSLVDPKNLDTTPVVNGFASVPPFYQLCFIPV
Voltage-gated inwardly rectifying potassium channel KCNH2, sequence (Q12809 whole entry): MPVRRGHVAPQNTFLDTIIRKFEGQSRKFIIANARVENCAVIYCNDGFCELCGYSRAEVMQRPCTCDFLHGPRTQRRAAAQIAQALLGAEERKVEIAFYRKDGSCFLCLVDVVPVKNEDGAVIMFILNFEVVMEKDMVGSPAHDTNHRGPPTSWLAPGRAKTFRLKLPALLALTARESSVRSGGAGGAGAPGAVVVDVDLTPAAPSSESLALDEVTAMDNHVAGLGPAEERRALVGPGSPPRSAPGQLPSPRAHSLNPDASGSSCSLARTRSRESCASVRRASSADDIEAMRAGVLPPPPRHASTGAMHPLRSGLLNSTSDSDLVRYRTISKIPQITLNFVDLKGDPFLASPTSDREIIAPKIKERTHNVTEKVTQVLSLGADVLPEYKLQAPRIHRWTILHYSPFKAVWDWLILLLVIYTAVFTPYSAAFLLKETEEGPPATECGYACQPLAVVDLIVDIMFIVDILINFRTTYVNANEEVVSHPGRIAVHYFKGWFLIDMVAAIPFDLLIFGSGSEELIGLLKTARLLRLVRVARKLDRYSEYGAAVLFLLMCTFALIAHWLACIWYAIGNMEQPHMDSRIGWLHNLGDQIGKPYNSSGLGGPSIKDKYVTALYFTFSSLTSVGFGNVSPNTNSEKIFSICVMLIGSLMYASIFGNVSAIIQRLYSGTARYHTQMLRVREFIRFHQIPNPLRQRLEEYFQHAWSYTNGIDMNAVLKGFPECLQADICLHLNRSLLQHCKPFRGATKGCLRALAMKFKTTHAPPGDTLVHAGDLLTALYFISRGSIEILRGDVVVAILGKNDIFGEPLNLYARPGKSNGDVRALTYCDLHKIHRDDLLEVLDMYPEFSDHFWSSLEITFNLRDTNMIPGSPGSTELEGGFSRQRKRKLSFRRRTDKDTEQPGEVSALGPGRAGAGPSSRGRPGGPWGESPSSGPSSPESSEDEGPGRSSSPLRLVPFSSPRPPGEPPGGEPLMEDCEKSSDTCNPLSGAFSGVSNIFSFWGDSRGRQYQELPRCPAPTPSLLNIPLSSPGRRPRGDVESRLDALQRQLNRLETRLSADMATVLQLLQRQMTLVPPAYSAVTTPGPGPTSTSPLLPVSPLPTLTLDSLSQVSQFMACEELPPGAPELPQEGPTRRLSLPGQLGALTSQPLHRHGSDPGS
Cytochrome P450 2C19, sequence (P33261 whole entry): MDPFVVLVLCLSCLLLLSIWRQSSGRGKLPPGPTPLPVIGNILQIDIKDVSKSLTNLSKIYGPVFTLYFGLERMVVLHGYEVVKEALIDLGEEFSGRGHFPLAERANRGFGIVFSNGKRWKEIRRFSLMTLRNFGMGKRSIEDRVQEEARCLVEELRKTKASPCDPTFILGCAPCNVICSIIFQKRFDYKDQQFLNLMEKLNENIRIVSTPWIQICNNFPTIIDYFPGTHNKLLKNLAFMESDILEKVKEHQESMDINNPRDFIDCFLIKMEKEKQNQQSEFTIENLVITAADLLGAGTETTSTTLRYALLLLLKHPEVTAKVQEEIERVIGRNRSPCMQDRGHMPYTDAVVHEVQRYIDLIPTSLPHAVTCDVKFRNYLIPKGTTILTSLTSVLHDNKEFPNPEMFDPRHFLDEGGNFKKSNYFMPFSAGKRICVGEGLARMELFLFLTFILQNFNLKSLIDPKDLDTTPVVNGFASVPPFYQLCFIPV
Cytochrome P450 2D6, sequence (P10635 whole entry): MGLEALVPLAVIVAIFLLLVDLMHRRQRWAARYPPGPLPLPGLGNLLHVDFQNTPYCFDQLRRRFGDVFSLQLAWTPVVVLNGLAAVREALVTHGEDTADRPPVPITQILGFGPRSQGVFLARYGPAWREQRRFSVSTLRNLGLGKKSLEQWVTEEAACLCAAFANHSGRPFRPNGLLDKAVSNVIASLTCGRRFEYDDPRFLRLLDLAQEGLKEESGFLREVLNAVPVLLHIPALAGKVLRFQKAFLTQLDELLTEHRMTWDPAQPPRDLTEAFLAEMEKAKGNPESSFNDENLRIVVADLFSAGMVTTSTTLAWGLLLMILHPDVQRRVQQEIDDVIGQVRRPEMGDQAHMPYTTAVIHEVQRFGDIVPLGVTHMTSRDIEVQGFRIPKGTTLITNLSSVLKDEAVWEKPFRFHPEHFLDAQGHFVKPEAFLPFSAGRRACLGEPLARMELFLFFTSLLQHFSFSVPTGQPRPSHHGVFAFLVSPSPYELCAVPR

IC50 (Plasmodium falciparum [1]): 0.448 µM
SMILES: O=C(CN1CCN(CC2CCCCC2)CC1)Cn1c2ccc(Cl)cc2c2cc(Cl)ccc21

IC50 (Plasmodium falciparum [1]): 0.165 µM
SMILES: OC(CN1CCN(Cc2ccccc2)CC1)Cn1c2ccccc2c2cc(Cl)ccc21 (stereo not given)

SMILES: CC12CCC(CN(CC(O)Cn3c4ccc(Cl)cc4c4cc(Cl)ccc43)C1)C2(C)C (stereo not given)
IC50 (Plasmodium falciparum [2]): 0.057 µM

IC50 (Plasmodium falciparum [1]): 0.275 µM
SMILES: OC(CN1CCN(Cc2ccccc2)CC1)Cn1c2ccccc2c2ccccc21 (stereo not given)

inhibition (INH) (Cytochrome P450 3A4): Active
inhibition (INH) (Cytochrome P450 2D6): Active
inhibition (INH) (Cytochrome P450 2C19): Active
inhibition (INH) (Cytochrome P450 2C9): Active
inhibition (INH) (Cytochrome P450 2C8): Active
inhibition (INH) (Cytochrome P450 2B6): Active
inhibition (INH) (Cytochrome P450 1A2): Active
SMILES: O[C@@H](CNC1CCCCC1)Cn1c2ccc(Br)cc2c2cc(Br)ccc21
inhibition (INH) [3]: Active
Activity (Plasmodium falciparum [1]): Active

IC50 (Plasmodium falciparum [1]): 0.106 µM
SMILES: FC(CN1CCN(CC2CCCCC2)CC1)Cn1c2ccc(Br)cc2c2cc(Br)ccc21 (stereo not given)

IC50 (Plasmodium falciparum [1]): 0.027 µM
SMILES: OC(CN1CCN(Cc2ccccc2)CC1)Cn1c2ccc(Br)cc2c2cc(Br)ccc21 (stereo not given)

IC50 (Plasmodium falciparum [1]): 0.707 µM
SMILES: Clc1ccc2c(c1)c1cc(Cl)ccc1n2CCCN1CCN(CC2CCCCC2)CC1

IC50 (Plasmodium falciparum [1]): 0.344 µM
SMILES: O=C1CN(Cc2ccccc2)CCN1CC(O)Cn1c2ccc(Cl)cc2c2cc(Cl)ccc21 (stereo not given)

IC50 (Plasmodium falciparum [1]): 3.31 µM
SMILES: COC(CN1CCN(Cc2ccccc2)CC1)Cn1c2ccccc2c2ccccc21 (stereo not given)

SMILES: C[C@@H]1CC[C@H]2[C@@H](C)C(=O)O[C@@H]3O[C@@]4(C)CC[C@@H]1[C@]32OO4 [ARTEMISININ]
IC50 (Plasmodium falciparum [2]): 0.0054 µM

SMILES: OC(CN1CCN(CC2CCCCC2)CC1)Cn1c2ccc(Cl)cc2c2cc(Cl)ccc21 (stereo not given)
Activity (Plasmodium berghei [4]): Active
Activity (Plasmodium berghei [5]): 99.93%
Activity (Plasmodium berghei [6]): Dose dependent effect
ED50 (Plasmodium berghei [6]): 34.5 mg/kg/day
AUC [7]: 1580 ng·h/mL
Cmax [8]: 135 ng/mL
half-life [9]: 8 h
Vd [10]: 15 L/kg
bioavailability [11]: 50%
Activity (Plasmodium falciparum [12]): Active
Activity (Plasmodium falciparum [13]): Active
Activity (Plasmodium falciparum [14]): Active
Activity (Plasmodium falciparum [15]): Active
Activity (Plasmodium falciparum [16]): Active
Activity (Plasmodium falciparum [17]): Active
Activity (Plasmodium falciparum [18]): Active
IC50 (Plasmodium falciparum [1]): 0.016 µM

inhibition (INH) (Cytochrome P450 3A4): Active
inhibition (INH) (Cytochrome P450 2D6): Active
inhibition (INH) (Cytochrome P450 2C19): Active
inhibition (INH) (Cytochrome P450 2C9): Active
inhibition (INH) (Cytochrome P450 2C8): Active
inhibition (INH) (Cytochrome P450 2B6): Active
inhibition (INH) (Cytochrome P450 1A2): Active
SMILES: O[C@H](CNC1CCCCC1)Cn1c2ccc(Br)cc2c2cc(Br)ccc21
inhibition (INH) [3]: Active
Activity (Plasmodium falciparum [1]): Active
